High-throughput results (PubChem BioAssay)
Rows were chosen to be rich in hits. Some 2.6% of all compounds tested hit in one or more screens of this group.
PG9 binder = PG9 antibody binding by small molecule | inhibition, % at 6.7 µM | actives 0.43% (n = 360,000) | TR-FRET gp120-PG9 antibody binding | AID 624416; in the data active = inhibition above about 8.5%
NR2E3 ag-1 = activates human photoreceptor nuclear receptor NR2E3; GST-NR2E3/biotin-RetCOR TR-FRET, 1536-well; inhibition of corepressor binding, % at 4.78 µM; actives 0.12% (n = 320,000); AID 2300;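 active = percent inhibition above the cutoff of mean plus 3 SD of all tested compounds, set per screening campaign, cut at about 20% in these data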
Target sequence (Q9Y5X4 whole entry, looked up): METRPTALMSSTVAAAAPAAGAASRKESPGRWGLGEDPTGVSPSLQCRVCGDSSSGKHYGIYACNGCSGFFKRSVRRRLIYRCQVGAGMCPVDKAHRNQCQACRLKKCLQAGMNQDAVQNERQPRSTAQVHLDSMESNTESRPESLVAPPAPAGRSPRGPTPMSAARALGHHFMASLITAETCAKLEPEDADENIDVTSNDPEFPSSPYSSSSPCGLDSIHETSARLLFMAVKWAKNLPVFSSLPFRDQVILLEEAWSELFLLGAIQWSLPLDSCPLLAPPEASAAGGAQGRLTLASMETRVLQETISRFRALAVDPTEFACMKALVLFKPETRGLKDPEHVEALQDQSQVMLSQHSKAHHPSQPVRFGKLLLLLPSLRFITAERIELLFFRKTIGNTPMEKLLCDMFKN
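System: GST-tagged NR2E3 plus biotinylated RetCOR corepressor; Buffer or medium: pH 7.5 Tris-based buffer; Probe or stimulus: RetCOR corepressor, biotinylated, 7 nM; Doses: compound at 4.8 µM, single dose; Schedule: 5 h incubation at 4 °C; Technique: time-resolved FRET; Evaluation: percent inhibition of TR-FRET ratio; Replication: one well per compound, singlicate testing.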
rCAG RNA binder = r(CAG) repeat RNA binding. TO-PRO-1 dye displacement fluorescence. inhibition, % at 3 µM. actives 1.3% (n = 370,000);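 active = inhibition above the plate cutoff, the mean of all test compounds on that plate plus 3 SD, cut at about 35% in these data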;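 also: higher means more dye released from RNA so lower well fluorescence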
NR1D1 modulator = Rev-erb alpha (human) modulation; activity, % at 10 µM; P20393; actives 0.79% (n = 370,000); Rev-erbα–FITC-DNA binding, fluorescence polarization, 90 min;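 active = activity above about 14%, limit read from the data; passing the limit was not always enough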
NR2E3 ag-2 = agonists of human NR2E3 nuclear receptor | actives 0.35% (n = 360,000) | CHO-S Gal4-NCOR/VP16-NR2E3 two-hybrid, luciferase | inhibition of corepressor binding, % at 3.98 µM | Q9Y5X4;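 active = inhibition above the mean of all tested compounds plus 3 SD, cut at about 70% in these data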;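 also: higher means lower luciferase signal from less NR2E3 corepressor binding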
PG9 bind confirm = confirmation of small molecules binding HIV-1 gp120 antibody PG9; shares compounds with PG9 binder; TR-FRET PG9 antibody binding, biochemical; inhibition, % at 6.7 µM; actives 90% (n = 1,500); in the data active = inhibition above about 9%
PGV04 Ab binding = PGV04 control antibody binding, counter-screen; shares compounds with PG9 binder; TR-FRET PGV04 antibody-gp120 binding, biochemical; inhibition, % at 6.7 µM; actives 95% (n = 1,500); AID 651604; in the data active = inhibition above about 9.5%
PG9 bind DR = PG9 antibody binding, dose response. AID 651848. IC50, µM. shares compounds with PG9 binder. 95 tested, under 10 active. TR-FRET PG9 antibody-gp120 binding inhibition; in the data active = IC50 below about 10 µM
PGV04 DR counter = counter-screen for PG9 binders: binding to control antibody PGV04. shares compounds with PG9 binder. IC50, µM. actives 20% (n = 95). TR-FRET binding to control antibody PGV04. AID 651937
PG126 binding DR = PG126 binding, dose response counter-screen | shares compounds with PG9 binder | TR-FRET binding to antibody PG126, counterscreen | IC50, µM | actives 20% (n = 95) | AID 651939
Of the large screens only hits and unclear results are named; the others gave an inactive call (follow-up assays come after a bar, where shown). Rule as the data show it, unless noted: active = IC50 below about 9 µM; inactive = the rest.

C=CC(=O)N1CCCC(Nc2nc(Nc3ccc(N(C)C(=O)CC)cc3C)nc3nc[nH]c23)C1 (stereo not given)	none (no result: NR2E3 ag-1)
Cc1ccc(S(=O)(=O)N2[C@@H](c3ccc(Cl)cc3)C(C(=O)O)=CC[C@H]2c2cccc(Cl)c2)cc1	none
CCn1c(SCC(=O)Nc2nc3ccccc3s2)nnc1-c1ccc(Br)cc1	PG9 binder 21.1 | PG9 bind confirm 23.4 | PGV04 Ab binding 35.1
Nc1cc2sc(-c3ccc(C(=O)O)cc3)nc2cc1Cl	PG9 binder 8.6 | PG9 bind confirm 12.1 | PGV04 Ab binding 20.0
CCCS(=O)(=O)NC(=O)C1(C)CCCN(C(=O)/C=C/c2ccccc2)C1 (stereo not given)	none (no result: NR2E3 ag-1)
CC(C)CCNC(=O)NC(=O)COC(=O)c1cc(S(=O)(=O)N2CCOCC2)ccc1N1CCCCC1	PG9 binder 31.8 | PG9 bind confirm 27.6 | PGV04 Ab binding 45.5
O=S(=O)(Nc1ccc(N=Nc2ccccc2)cc1)c1ccccc1	none
COc1ccc(S(=O)(=O)N2CCCCC2)cc1NS(=O)(=O)c1ccccc1F	none
CC(=O)c1c(C(C)=O)c(C)n(-c2ccc(C(=O)O)cc2)c1C	none
O=C1C(=O)N(CCCn2ccnc2)C(c2ccc(Cl)cc2)/C1=C(\O)c1ccc2c(c1)OCCO2 (stereo not given)	PG9 binder 27.4 | PG9 bind confirm 15.8 | PGV04 Ab binding 20.9
COc1ccc2c(-c3ccccc3)cc3nnnn3c2c1	PG9 binder 9.9 | PG9 bind confirm 10.5 | PGV04 Ab binding 23.6
N#Cc1cnn2c(N)c(-c3ccc(Cl)cc3)cnc12	PG9 binder 15.5 | PG9 bind confirm 24.3 | PGV04 Ab binding 42.8
COC(=O)c1cc(-c2ccc3ccccc3c2)c(=O)n2c1CCC2	none (no result: PG9 binder, NR2E3 ag-1, NR2E3 ag-2)
Cc1ccccc1NC(=O)c1sc2nc3c(c(-c4ccco4)c2c1N)CCCC3	PG9 binder 70.5 | PG9 bind confirm 62.3 | PGV04 Ab binding 71.3
COc1cc2c(cc1OC)CN1CCc3cc(OC)c(OC)cc3C1C2 (stereo not given)	none (no result: NR2E3 ag-1)
O=C(Nc1nccs1)c1cc2sccc2n1Cc1ccc(F)cc1	PG9 binder 9.4 | PG9 bind confirm 14.8 | PGV04 Ab binding 19.4
O=C(NCCN1Cc2ccccc2C1=O)c1cccs1	PG9 binder 50.0 | PG9 bind confirm 10.1 | PGV04 Ab binding 11.2
O=C1C(=O)N(CCCn2ccnc2)C(c2ccc(Br)cc2)/C1=C(\O)c1ccc2c(c1)OCCO2 (stereo not given)	PG9 binder 13.9 | PG9 bind confirm 13.3 | PGV04 Ab binding 15.1
O=C(CCc1ccccc1)Nc1ccnn1C1CCN(C/C=C/c2ccccc2)CC1	none
COc1cccc(-c2nnc(SCC(=O)Nc3ccc(Oc4ccccc4)cc3)n2Cc2ccco2)c1	none (no result: PG9 binder, NR2E3 ag-1, NR2E3 ag-2)
CSc1ccc(S(=O)(=O)Nc2ccccc2C(=O)N2CCOCC2)cc1	PG9 binder 8.8 | PG9 bind confirm 21.9 | PGV04 Ab binding 21.6 | PG9 bind DR inactive | PGV04 DR counter inactive | PG126 binding DR inactive
O=C(Nc1ccccc1Cl)OCC#CCOC(=O)Nc1ccccc1Cl	none (no result: NR2E3 ag-1)
CC(=O)C1=C(C)NC(=S)NC1c1ccccc1 (stereo not given)	none (no result: NR2E3 ag-1, NR2E3 ag-2)
C=CC(C)(O)CCCC(C)CCCC(C)CCCC(C)C (stereo not given)	none
O=C1C(=O)N(CCCN2CCOCC2)C(c2ccc(F)cc2)/C1=C(\O)c1ccc2c(c1)OCCO2 (stereo not given)	PG9 binder 9.4 | PG9 bind confirm 21.4 | PGV04 Ab binding 23.9
CCCCC1=CC2=C(c3ccco3)C(=O)C(C)(OC(=O)c3ccc(OC)cc3)C(=O)C2=CN1Cc1ccccc1 (stereo not given)	PG9 binder 24.0 | PG9 bind confirm 27.7 | PGV04 Ab binding 33.4
Cc1cc(N2C(=O)C(O)=C(C(=O)c3ccc(C)o3)C2c2cccs2)no1 (stereo not given)	PG9 binder 9.6 | PG9 bind confirm 17.4 | PGV04 Ab binding 25.5
COc1ccc2nc(C)cc(SCC(=O)Nc3c(C)cccc3C)c2c1	PG9 binder 10.3 | PG9 bind confirm 27.1 | PGV04 Ab binding 32.9
Cn1ncc(Cl)c1C(=O)Nc1sc2c(c1C(N)=O)CCC2	PG9 binder 8.7 | PG9 bind confirm 11.9 | PGV04 Ab binding 28.6
O=C(O)Cn1cc(/C=C/[N+](=O)[O-])c2ccccc21	none
Cc1ccccc1NC1=NS(=O)(=O)c2ccccc21	none
CSc1ccccc1NC(=O)COC(=O)c1cnc(C)cn1	none (no result: NR2E3 ag-1)
O=S1c2ccccc2Sc2ccccc21	none (no result: NR2E3 ag-1)
O=C(CSC1=NS(=O)(=O)c2cc(Cl)ccc2N1)NCCc1ccccc1	none
COc1ccc(NC(=S)NNS(=O)(=O)c2ccc3ccccc3c2)c(OC)c1	none
CCCCCCCCN1[C@@H](CC(=O)OC)c2cc(F)ccc2S1(=O)=O	none
O=C(CCc1ccccc1)Nc1ccncc1	none
CCn1c2ccccc2c2cc(NC(=O)CSc3nnc(C4CC4)n3Cc3ccco3)ccc21	none
CCCC(=O)Nc1nnc(-c2cccc(OCC)c2)s1	PG9 binder 15.9 | PG9 bind confirm 22.2 | PGV04 Ab binding 38.6
O=C(CSc1nnc2scc(-c3ccccc3)n12)N1CCN(Cc2ccccc2)CC1	none
Cc1ccc(-n2c(Cc3cccs3)nnc2SCC(=O)Nc2ccccc2-c2ccccc2)cc1	none (no result: PG9 binder, NR2E3 ag-1, NR2E3 ag-2)
COc1ccc(CNc2ccc(Cl)cc2)cc1Cn1ccnc1	none
Cc1nc2ccc(F)cc2cc1C(=O)Nc1ccc(Cl)c(Cl)c1	PG9 binder 22.2 | PG9 bind confirm 23.9 | PGV04 Ab binding 32.3
COCCNC(=O)c1cc(-c2cccnc2)nc2ccc(Br)cc12	PG9 binder 8.6 | PG9 bind confirm inactive | PGV04 Ab binding 14.2
COc1cccc(C2/C(=C(\O)c3ccc4c(c3)OCCO4)C(=O)C(=O)N2CCCn2ccnc2)c1 (stereo not given)	PG9 binder 12.1 | PG9 bind confirm 19.7 | PGV04 Ab binding 23.3
O=C(c1ccc(NS(=O)(=O)c2ccccc2)cc1)N1CCN(Cc2ccc3c(c2)OCO3)CC1	PG9 binder 10.9 | PG9 bind confirm inactive | PGV04 Ab binding inactive
O=C1C(=O)N(CCCn2ccnc2)C(c2cccc(Br)c2)/C1=C(\O)c1ccc2c(c1)OCCO2 (stereo not given)	PG9 binder 26.7 | PG9 bind confirm 44.5 | PGV04 Ab binding 39.7 | PG9 bind DR inactive | PGV04 DR counter 5.44 | PG126 binding DR 8
Cc1noc(C)c1C(=O)Nc1sc2c(c1C(N)=O)CCC2	PG9 binder 12.1 | PG9 bind confirm inactive | PGV04 Ab binding 17.5
CC1(C(=O)NS(=O)(=O)Cc2cccc(Cl)c2)CCN1C(=O)c1ccc(C2CCCCC2)cc1 (stereo not given)	none (no result: NR2E3 ag-1)
Cn1c2ccccc2c(=O)c2ccc(C#Cc3ccccn3)cc21	PG9 binder 49.7 (no result: NR2E3 ag-2) | PG9 bind confirm 57.1 | PGV04 Ab binding 78.8
